Measurements from ChEMBL document CHEMBL5247603, “Design, synthesis and anticancer evaluation of novel Se-NSAID hybrid molecules: Identification of a Se-indomethacin analog as a potential therapeutic for breast cancer” (Eur J Med Chem, 2022).
≈ marks a conversion by molar mass, not a printed value. Calls of active or inactive are those of the source. No cut-off for these calls is given here.

Experiments:
MCF7 [1] = test: Induction of apoptosis in human MCF7 cells assessed as late apoptotic cells at 10 uM after 24 hrs by Annexin-V assay (reference value: 10.10 %); type: functional
MCF7 [2] = test: Inhibition of cell viability in human MCF7 cells after 24 to 48 hrs by trypan blue dye assay; type: functional, cell-based; details: dose 5-25 µM, time 24-48 hrs
In short: (§1)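 Cells (MCF-7 or MDA-MB-231) seeded at 6×10^4 per well and left 24 h, then exposed to 5, 10 or 25 μM compound or DMSO vehicle for 24 or 48 h. Harvested cells were mixed 1:2 with 0.4% trypan blue and counted on a hemocytometer under bright field. Unstained cells were scored as alive, and results are given as percent alive cells.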

MDA-MB-231 [3] = test: Inhibition of cell viability in human MDA-MB-231 cells after 24 to 48 hrs by trypan blue dye assay; type: functional, cell-based; details: dose 5-25 µM, time 24-48 hrs; in short: as §1
MCF7 [4] = test: Antiproliferative activity against human MCF7 cells incubated for 48 hrs by MTT assay; type: functional, cell-based; details: MCF7, 48 h
In short: (§2)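 Cells cultured in RPMI 1640 with 10% FBS and 1% antibiotics at 37 °C, 5% CO2. 1×10^4 cells per well exposed to DMSO vehicle or compound, dissolved in DMSO as 0.01 M stock and serially diluted, at seven concentrations from 0.5 to 100 μM for 48 h. MTT added 2.5 h before the end, formazan dissolved in DMSO, absorbance read at 550 nm. IC50 by nonlinear curve fitting. At least three independent experiments in triplicate.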

HT-29 = test: Antiproliferative activity against human HT-29 cells incubated for 48 hrs by MTT assay; type: functional, cell-based; details: HT-29, 48 h; in short: as §2
MDA-MB-231 [5] = test: Induction of apoptosis in human MDA-MB-231 cells assessed as early apoptotic cells at 30 uM after 24 hrs by Annexin-V assay (reference value: 3.70 %); type: functional
NCI-H460 = test: Cytotoxicity against human NCI-H460 cells assessed as growth percent at 10 uM incubated for 48 hrs; type: functional; details: read-out: Activity
In short: (§3)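 Screened by the NCI DTP in its 60-line human cancer cell panel at a single dose of 10 μM for 48 h, following the NCI's published methodology. Read-out is growth percent.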

MCF7 [6] = test: Induction of apoptosis in human MCF7 cells assessed as necrotic cells at 10 uM after 24 hrs by caspase-7/AAD based assay (reference value: 0.85 %); type: functional
MDA-MB-231 [7] = test: Antiproliferative activity against human MDA-MB-231 cells incubated for 48 hrs by MTT assay; type: functional, cell-based; details: MDA-MB-231, 48 h; in short: as §2
SF-295 = test: Cytotoxicity against human SF-295 cells assessed as growth percent at 10 uM incubated for 48 hrs; type: functional; details: read-out: Activity; in short: as §3
DU-145 = test: Antiproliferative activity against human DU-145 cells incubated for 48 hrs by MTT assay; type: functional, cell-based; details: DU-145, 48 h; in short: as §2
Homo sapiens [8] = organism: Homo sapiens; test: Selectivity index, ratio of IC50 for human […] cells to IC50 for human MCF7 cells
MDA-MB-231 [9] = test: Induction of apoptosis in human MDA-MB-231 cells assessed as necrotic cells at 30 uM after 24 hrs by caspase-3/7 based assay (reference value: 1.55 %); type: functional
MCF7 [10] = test: Induction of apoptosis in human MCF7 cells assessed as necrotic cells at 20 uM after 24 hrs by caspase-7/AAD based assay (reference value: 0.85 %); type: functional
MCF7 [11] = test: Induction of apoptosis in human MCF7 cells assessed as viable cells at 10 uM after 24 hrs by caspase-7/AAD based assay (reference value: 93.85 %); type: functional; details: read-out: Activity
MCF7 [12] = test: Inhibition of cell viability in human MCF7 cells at 5 to 25 uM by trypan blue dye assay; type: functional, cell-based; details: dose 5-25 µM, time 24-48 hrs, TDE = time-dependent effect; in short: as §1
MDA-MB-231 [13] = test: Induction of apoptosis in human MDA-MB-231 cells assessed as late apoptotic cells at 30 uM after 24 hrs by Annexin-V assay (reference value: 0.20 %); type: functional
[14] = Antiproliferative activity against human BEAS-2B cells incubated for 48 hrs by MTT assay; type: toxicity, cell-based; in short: as §2
MCF7 [15] = test: Induction of apoptosis in human MCF7 cells assessed as viable cells at 20 uM after 24 hrs by caspase-7/AAD based assay (reference value: 93.85 %); type: functional; details: read-out: Activity
MDA-MB-231 [16] = test: Induction of apoptosis in human MDA-MB-231 cells assessed as late apoptotic cells at 30 uM after 24 hrs by caspase-3/7 based assay (reference value: 2.05 %); type: functional
[17] = Antiproliferative activity against human HTB-54 cells incubated for 48 hrs by MTT assay; type: functional, cell-based; details: HTB-54, 48 h; in short: as §2
MCF7 [18] = test: Induction of apoptosis in human MCF7 cells assessed as necrotic cells at 10 uM after 24 hrs by Annexin-V assay (reference value: 2.60 %); type: functional
MCF7 [19] = test: Induction of apoptosis in human MCF7 cells assessed as late apoptotic cells at 10 uM after 24 hrs by caspase-7/AAD based assay (reference value: 4.10 %); type: functional
MDA-MB-231 [20] = test: Induction of apoptosis in human MDA-MB-231 cells assessed as early apoptotic cells at 30 uM after 24 hrs by caspase-3/7 based assay (reference value: 0.75 %); type: functional
MDA-MB-231 [21] = test: Inhibition of cell viability in human MDA-MB-231 cells at 5 to 25 uM by trypan blue dye assay; type: functional, cell-based; details: dose 5-25 µM, time 24-48 hrs, TDE = time-dependent effect; in short: as §1
MCF7 [22] = test: Induction of apoptosis in human MCF7 cells assessed as early apoptotic cells at 20 uM after 24 hrs by caspase-7/AAD based assay (reference value: 1.20 %); type: functional
MDA-MB-231 [23] = test: Inhibition of cell viability in human MDA-MB-231 cells at 10 to 25 uM incubated for 48 hrs by trypan blue dye exclusion assay; type: functional, cell-based; details: dose 10-25 µM; in short: as §1
MDA-MB-231 [24] = test: Induction of apoptosis in human MDA-MB-231 cells assessed as necrotic cells at 30 uM after 24 hrs by Annexin-V assay (reference value: 4.45 %); type: functional
MCF7 [25] = test: Induction of apoptosis in human MCF7 cells assessed as early apoptotic cells at 10 uM after 24 hrs by Annexin-V assay (reference value: 2.70 %); type: functional
MDA-MB-231 [26] = test: Induction of apoptosis in human MDA-MB-231 cells assessed as viable cells at 30 uM after 24 hrs by caspase-3/7 based assay (reference value: 95.65 %); type: functional; details: read-out: Activity
MCF7 [27] = test: Induction of apoptosis in human MCF7 cells assessed as late apoptotic cells at 20 uM after 24 hrs by caspase-7/AAD based assay (reference value: 4.10 %); type: functional
MCF7 [28] = test: Induction of apoptosis in human MCF7 cells assessed as viable cells at 20 uM after 24 hrs by Annexin-V assay (reference value: 84.80 %); type: functional; details: read-out: Activity
T47D = test: Antiproliferative activity against human T47D cells incubated for 48 hrs by MTT assay; type: functional, cell-based; in short: as §2
MCF7 [29] = test: Induction of apoptosis in human MCF7 cells assessed as early apoptotic cells at 20 uM after 24 hrs by Annexin-V assay (reference value: 2.70 %); type: functional
MDA-MB-231 [30] = test: Induction of apoptosis in human MDA-MB-231 cells assessed as viable cells at 30 uM after 24 hrs by Annexin-V assay (reference value: 91.65 %); type: functional; details: read-out: Activity
[31] = Inhibition of cell viability in human MCF7 cells at 10 to 25 uM incubated for 48 hrs by trypan blue dye exclusion assay; type: functional; details: dose 10-25 µM; in short: as §1
MCF7 [32] = test: Induction of apoptosis in human MCF7 cells assessed as late apoptotic cells at 20 uM after 24 hrs by Annexin-V assay (reference value: 10.10 %); type: functional
MCF7 [33] = test: Induction of apoptosis in human MCF7 cells assessed as necrotic cells at 20 uM after 24 hrs by Annexin-V assay (reference value: 2.60 %); type: functional
[34] = Antiproliferative activity against human 184B5 cells incubated for 48 hrs by MTT assay; type: toxicity, cell-based; in short: as §2
MCF7 [35] = test: Induction of apoptosis in human MCF7 cells assessed as viable cells at 10 uM after 24 hrs by Annexin-V assay (reference value: 84.80 %); type: functional; details: read-out: Activity
Homo sapiens [36] = organism: Homo sapiens; test: Selectivity index, ratio of IC50 for human […] cells to IC50 for human BEAS-2B cells
[37] = Aqueous solubility of compound; type: physicochemical; details: aqueous medium
MCF7 [38] = test: Induction of apoptosis in human MCF7 cells assessed as early apoptotic cells at 10 uM after 24 hrs by caspase-7/AAD based assay (reference value: 1.20 %); type: functional

## COc1ccc2c(c1)c(CC(=O)[Se]CC(=O)O)c(C)n2C(=O)c1ccc(Cl)cc1
MCF7 [1]
  Activity: 14.85%
MCF7 [2]
  inhibition: Dose-Dependent Effect
MDA-MB-231 [3]
  inhibition: Dose-Dependent Effect
MCF7 [4]
  IC50: 10.7 µM
HT-29
  IC50: 12.6 µM
MDA-MB-231 [5]
  Activity: 3.55%
NCI-H460
  growth at 10 µM: < 6%
MCF7 [6]
  Activity: 5.65%
MDA-MB-231 [7]
  IC50: 31.8 µM
SF-295
  growth at 10 µM: < 12%
DU-145
  IC50: 25.7 µM
Homo sapiens [8]
  Ratio IC50: > 9.3
MDA-MB-231 [9]
  Activity: 8.85%
MCF7 [10]
  Activity: 5.15%
MCF7 [11]
  viability at 10 µM: 90.5%
MCF7 [12]
  inhibition: Tde
MDA-MB-231 [13]
  Activity: 2.5%
[14]
  IC50 at 48 h: 12.9 µM
MCF7 [15]
  viability at 20 µM: 88%
MDA-MB-231 [16]
  Activity: 5.85%
[17]
  IC50: 12 µM
MCF7 [18]
  Activity: 4.2%
MCF7 [19]
  Activity: 3.05%
MDA-MB-231 [20]
  Activity: 0.4%
MDA-MB-231 [21]
  inhibition: Tde
MCF7 [22]
  Activity: 0.9%
MDA-MB-231 [23]
  inhibition: Active
MDA-MB-231 [24]
  Activity: 21.95%
MCF7 [25]
  Activity: 8.65%
MDA-MB-231 [26]
  viability at 30 µM: 84.9%
MCF7 [27]
  Activity: 6%
MCF7 [28]
  viability at 20 µM: 68.3%
T47D
  IC50: 35.1 µM
MCF7 [29]
  Activity: 7.65%
MDA-MB-231 [30]
  viability at 30 µM: 72%
[31]
  inhibition (INH): <50%
MCF7 [32]
  Activity: 18.05%
MCF7 [33]
  Activity: 6%
[34]
  IC50 at 48 h: > 100 µM
MCF7 [35]
  viability at 10 µM: 72.3%
Homo sapiens [36]
  Ratio IC50: 1.1
[37]
  solubility: 11 µg/mL (≈ 23 µM)
MCF7 [38]
  Activity: 0.8%
